Laboratory results taken from PubChem BioAssay.
A number with no mark means an inactive call. Results filed as inconclusive are left out. Active and inactive are the calls of the source.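 The calls were made as follows, unless noted: active = viability at or below 27.92% in each of two runs, the all-compound median minus 4 SD; inconclusive = no clear call, values can overlap the other calls; inactive = the rest.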

Tests used:
[1] = OD615 S. cerevisiae growth inhibition, permissive medium, pilot counter-assay, permissive growth control for S. cerevisiae lifespan shortening project (AID 705;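 active = growth inhibition above 25% in both replicates, a cutoff set 3 SD above the mean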); details: OD615, 24 h, at 10 µM, active compounds read high
In short: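 assay system = Saccharomyces cerevisiae strain carrying genetically modified DeaD replicative-lifespan system | technique = absorbance (optical density) at 615 nm | buffer or medium = permissive raffinose/galactose medium | timing = cells pre-grown 4 h, then 24 h compound exposure, 30 °C humidified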

[2] = Restrictive medium S. cerevisiae growth inhibition, OD615, pilot screen of yeast lifespan reduction project, restrictive growth control (AID 706;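 active = growth inhibition above a set limit, 3 SD over mean compound inhibition, in both replicates, cut at about 43% in these data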;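 also: modified DeaD lifespan yeast strain shifted to restrictive glucose medium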); details: OD615, 48 h, at 10 µM, active compounds read high
In short: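 System: modified S. cerevisiae. Buffer or medium: CSMM-D glucose medium. Incubation: 4 h pre-growth plus 48 h compound exposure, 30 °C. Detection: absorbance (optical density) measured at 615 nm.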

[3] = viability gain of MRP-1-high H69AR cells under doxorubicin, pilot screen, MRP-1 activator project, CellTiter-Glo, duplicate (AID 807;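 active = viability increase at or above a cutoff of the median across tested compounds plus 3 SD, cut at about 8.5% in these data, passing the limit was not always enough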;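 also: compound pretreatment 18-22 h then 72 h combined with doxorubicin; 0% = doxorubicin alone and 100% = vehicle without doxorubicin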); details: H69AR viability with doxorubicin, CellTiter-Glo luminescence; at 10 µM; active compounds read high
[4] = growth suppression of beta-catenin knockout HCT116, pilot screen, human colon tumor cells (AID 823;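 active = cell viability at or below a set limit in both duplicate runs, the limit being the all-compound median minus 4 SD, cut at about 23% in these data, passing the limit was not always enough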;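 also: 0% = wells killed by 20 µM Hyamine and 100% = untreated DMSO cell wells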); details: CellTiter-Glo, 60 h, at 10 µM, active compounds read low
[5] = growth suppression of PTEN-deleted HCT116, pilot screen, cell-based, HCT116 clonal line, CellTiter-Glo (AID 824); details: 60 h, at 10 µM, active compounds read low;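 also: 0% = 20 µM Hyamine control and 100% = vehicle cell control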
[6] = inhibitors of the yeast RAM network, pilot screen, dse1pr::URA3 reporter, 5-FOA selection (AID 869;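 active = inhibition over a set limit, the all-compound mean plus 3 SD, in both replicate runs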;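 also: 0% = DMSO wells with no growth and 100% = 10 µM 1-NA-PP1 with full growth; RAM network block rescues cells from 5-FOA so hits raise OD615 growth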); details: S. cerevisiae dse1pr::URA3 5-FOA growth, OD615, 2 d; at 10 µM; active compounds read high; strain carries analog-sensitive mutant Cbk1 kinase
[7] = RAM signaling pathway blockade in yeast – S. cerevisiae, Pdr1DBD-CYC8 efflux-inhibited sensitized strain, primary screen (AID 1298;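 active = RAM network inhibition above 8.4% in each of two replicates, 3 SD over the compound average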;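 also: 0% = DMSO untreated cells without growth and 100% = 10 µM 1-NA-PP1 full growth; higher means more yeast growth rescued from 5-FOA killing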); details: S. cerevisiae cbk1-as DSE1-URA3 strain, 5-FOA growth OD615, 2 d; at 50 µM; active compounds read high

| Compound | growth inhibition [1] [%] | growth inhibition [2] [%] | viability increase [3] [%] | viability [4] | viability [5] | inhibition [6] [%] | RAM network inhibition [7] [%] |
| --- | --- | --- | --- | --- | --- | --- | --- |
| COCCN(C(=O)Nc1ccccc1)C(C)c1cccnc1 (stereo unspecified) | 9.6 | -1.42 | -2.41 | 93.5% | 97.5% | 1.54 | -1.08 |
| O=C(Nc1c(C(=O)N2CCCC2)cnn1-c1ccccc1)c1cccc(F)c1 | -7.52 | -1.27 | -0.46 | 96.7% | 98.9% | 0.475 | 1.02 |
| CCCSc1nnc2c(n1)OC(c1cccn1C)N(C(C)=O)c1ccccc1-2 (stereo unspecified) | -1.32 | -5.99 | -2.06 | 97.7% | 104% | 0.505 | 3.57 |
| CCOC(=O)c1cnc2ccc(C(=O)OC)cc2c1NCCN1CCOCC1 | -6.57 | -2.95 | -4.73 | 86.6% | 92.1% | 2.41 | 2.6 |
| O=C(O)CCCCCN1C(=O)c2ccc(C(=O)O)cc2C1=O | -14.4 | -10.8 | 1.08 | 103% | 105% | 1.88 | 6.72 |
| COc1ccc(OC)c(NC(=O)C2CCCN2C(=O)C2CCC(C)CC2)c1 (stereo unspecified) | -14.1 | 6.52 | -5.02 | 88.5% | 91.6% | 0.895 | -0.32 |
| Cc1nc(-c2ccc(S(=O)(=O)N3CCCCCC3)cc2)cs1 | 10.7 | 2.95 | -2.37 | 90.8% | 89.7% | 0.075 | 1.28 |
| Cn1c(SCC(=O)Nc2cccc(F)c2)nnc1-c1cccnc1 | -4.63 | -4.04 | 0.87 | 105% | 104% | 0.035 | 3.15 |
| Cc1c(NC(=O)NCCN2C(=O)C3C4C=CC(C4)C3C2=O)c(=O)n(-c2ccccc2)n1C (stereo unspecified) | -9.82 | -8.71 | 0.15 | 98.2% | 99.8% | 1.09 | 4.55 |
| Cc1ccc2c(CC(=O)Nc3nc(C)cs3)coc2c1 | -5.02 | 0.02 | 0.52 | 76.5% | 80.4% | 1.38 | 0.88 |
| Nc1nc(Nc2ccccc2Br)nc(C(F)(F)F)n1 | -3.56 | 4.02 | 0.23 | 104% | 93.4% | 1.84 | 0.72 |
| CC1(C)CC(=O)C2=C(C1)N(c1ccc(F)cc1)C(=O)CC2c1cccnc1 (stereo unspecified) | 0.065 | -2 | -2.17 | 95.9% | 100% | 2.41 | 5.94 |
| O=C(NC1=NCCS1)C1CC2CCC1C2 (stereo unspecified) | 7.66 | 6.69 | -2.34 | 99.1% | 97.1% | 1.96 | 3.02 |
| CC(=O)NCc1nc2ccccc2n1Cc1ccccc1C | 2.5 | -3.57 | -2.27 | 101% | 95.7% | 1.05 | 2.57 |
| Cc1cccc(-n2ncc3c(N(C)Cc4ccccc4)ncnc32)c1 | -2.16 | -0.895 | 5.35 | 109% | 88.7% | 0.7 | 4.33 |
| Nc1c(S(=O)(=O)c2ccccc2)c2nc3ccccc3nc2n1Cc1ccco1 | -25.5 | -16.2 | -3.97 | 78.8% | 73.8% | 2.83 | 7.51 |
| O=C(Nc1cccc(F)c1)c1ccc(S(=O)(=O)N2CCOCC2)cc1 | -17 | -7.46 | -2.24 | 98.3% | 99.6% | 1.13 | -1.21 |
| CCOC(=O)C(C)Sc1nnc(Cc2cc(=O)[nH]c(=O)[nH]2)n1-c1ccc(OCC)cc1 (stereo unspecified) | 2.12 | -6.84 | -0.85 | 109% | 101% | 0.75 | 2.89 |
| CCCCN1C(=O)C2C(c3ccc(OC)cc3O)NC(CC(C)C)(C(=O)O)C2C1=O (stereo unspecified) | -7.45 | -8.79 | 0.44 | 97.7% | 92.7% | 0.895 | 0.99 |
| Cc1cc(C(=O)NCC(c2ccco2)N(C)C)no1 (stereo unspecified) | -3.54 | -10.7 | -2.83 | 98.1% | 99.6% | 1.4 | 8.39 |
| CC(=O)Nc1ccc(S(=O)(=O)c2ccc(N)cc2)cc1N | -3.35 | 2.46 | -1.15 | 104% | 98.8% | 2.1 | 3.91 |
| O=C(c1cncc(Br)c1)N1CCN(c2ccc(N3CCOCC3)nn2)CC1 | -0.43 | 8.3 | -2.32 | 98.1% | 98.5% | 0.48 | 4.09 |
| COC(=O)c1ccc(C)c(NS(=O)(=O)c2ccc(OC)cc2)c1 | -0.83 | -23.9 | -5.33 | 16.6% (active) | 20.5% (active) | 2.15 | 9.79 |
| Cc1ccc(-c2noc(CSc3nnnn3C3CCCCC3)n2)cc1 | -16.1 | -13.6 | -1.39 | 89.8% | 84% | 0.525 | 5.16 |

| Compound | growth inhibition [1] [%] | growth inhibition [2] [%] | viability increase [3] [%] | viability [4] | viability [5] | inhibition [6] [%] | RAM network inhibition [7] [%] |
| --- | --- | --- | --- | --- | --- | --- | --- |
| CCOC(=O)c1ccc(N2C(=O)CC(C3CCCO3)C2=O)cc1 (stereo unspecified) | 4.47 | 1.21 | -2.28 | 101% | 94.3% | 0.84 | 2.15 |
| C=CCn1c(SCC(=C)C)nc2c1c(=O)[nH]c(=O)n2C | -14.8 | -25.6 | -0.41 | 109% | 97% | -0.415 | 1.55 |
| C=CCNc1oc(Cc2cccc3ccccc23)nc1C#N | -19.8 | -9.46 | -3.89 | 107% | 88% | 1.04 | 2.18 |
| COc1ccc(C(c2sc3nc(C)nn3c2O)N2CCC(C(N)=O)CC2)cc1OC (stereo unspecified) | -11.7 | -16.2 | -0.96 | 99.7% | 96.2% | 1.54 | 3.49 |
| CCc1c(C)nc(SCCOc2ccc(OC)cc2)[nH]c1=O | -12.6 | -9.17 | -0.04 | 108% | 93.9% | -0.015 | 1.64 |
| CC(=O)NC(NC(C)=O)c1ccc(N(C)C)cc1 | 2.72 | 16.3 | -0.12 | 100% | 100% | -0.22 | -0.26 |
| COc1cccc(-c2nc(CS(=O)(=O)CC(=O)NCc3ccccc3)c(C)o2)c1 | 6.62 | 8.33 | -0.84 | 94.8% | 88.1% | 1.4 | 3.28 |
| O=C(CSc1nc(-c2ccccc2)c(-c2ccccc2)o1)N1CCOCC1 | -8.68 | -15.5 | -3.26 | 90.2% | 89.6% | 2.38 | 4.54 |
| CC(C)N1CC(O)=C(c2ccccc2)C1=N | 2.25 | -15.7 | -0.1 | 96.5% | 97.2% | 0.86 | 4.5 |
| O=C(Nc1ccc(Cl)cc1)C1CC2CCCC(C1)C2=O (stereo unspecified) | -7.49 | -3.51 | 0.77 | 97.2% | 99.2% | 0.77 | 4.61 |
| COc1ccc(S(=O)(=O)Nc2cc(Cl)ccc2OC)cc1 | -12.3 | -21.9 | -6.67 | 16.5% (active) | 17.1% (active) | 0.78 | 6.09 |
| CC(C)c1nnc(NC(=O)CSc2ncn[nH]2)s1 | -14.4 | -13.9 | -0.74 | 98.3% | 94.2% | 0.135 | 1.34 |
| CC12CCC(C(=O)Nc3ccccc3N3CCOCC3)(CC1=O)C2(C)C (stereo unspecified) | -9.71 | -14.9 | -2.5 | 90.3% | 94.8% | 0.715 | 6.03 |
| O=C(Nc1ccccc1)N(CCc1ccncc1)C1CCCCC1 | -7 | -2.46 | -2.85 | 97.4% | 98.9% | 1.18 | -0.83 |
| c1ccc(OCCOCCSc2ncccn2)cc1 | 1.54 | -1.09 | 2.36 | 101% | 98.4% | 0.395 | 3.21 |
| Cc1cc(Nc2ccc(Br)cc2F)n2ncnc2n1 | -2.09 | 11.9 | -3.52 | 90.6% | 87.2% | 0.76 | -0.94 |
| CN(C)c1ccnc2sc(C(=O)NCc3ccccc3)c(N)c12 | -17.2 | 17.5 | -2.17 | 81.3% | 78.7% | 2.11 | 1.39 |
| CC1(C)C(c2ccccc2)=[N+]([O-])CN1O | 1.85 | 9.78 | -2.5 | 107% | 96.3% | -0.14 | -0.11 |
| CCCCNC(=O)c1ccc(CS(=O)(=O)c2ccc(OC)cc2)o1 | -14.2 | -23 | -0.64 | 107% | 97.8% | 0.45 | 2.18 |
| O=C(CCS(=O)(=O)c1ccccc1)Nc1nccs1 | -13.9 | -10.5 | -8.48 | 62.2% | 72.7% | 1.48 | 5.64 |
| O=C(NCC(c1cccs1)N1CCOCC1)c1cc2ccccc2o1 (stereo unspecified) | -2.08 | -15.1 | -1.69 | 99.3% | 100% | 0.345 | 0.26 |
| CCCCCCNC(=O)C(C(=O)OCC)C1CCCCC1 (stereo unspecified) | -4.1 | -1.5 | -1.52 | 84% | 82.2% | 0.15 | 3.88 |
| CCCC(=O)NC(C)c1nc2ccccc2n1CC (stereo unspecified) | -0.24 | 4.37 | 0.02 | 97% | 94.4% | 0.97 | 2.35 |
| CC1CN(C(=O)c2cc3ccccc3oc2=O)CC(C)O1 (stereo unspecified) | 5.08 | -3.64 | 0.49 | 98.4% | 103% | 0.555 | 2.33 |
